Peptide text beside a SMILES is read from it. * marks the point of attachment. Cbz = O=C(OCc1ccccc1)*
Tests used:
[1] = system: proteasome Ch-L catalytic subunit in yeast cell lysate (defective T-L/Ca-L); test: Yeast cell lysate assay, double mutant strain; type: biochemical; conditions: MG132 5 μM, peptide 5 9.25 μM, Fig. 1A green
[2] = system: 20S proteasome Ca-L active site; type: biochemical, Saccharomyces cerevisiae; conditions: 30 μM peptide 5; 100 μM Z-LLE-βna; purified 20S proteasome, Buffer A, 30 °C; λex 342 nm, λem 425 nm; Fig. 2B
[3] = system: 20S proteasome T-L active site; type: biochemical, Saccharomyces cerevisiae; conditions: 30 μM peptide 5; 100 μM Boc-LRR-amc; purified 20S proteasome, Buffer A, 30 °C; λex 380 nm, λem 460 nm; Fig. 2B
[4] = system: proteasome with defective Ch-L subunit in yeast cell lysate; test: Yeast cell lysate assay, defective Ch-L subunit; type: biochemical; conditions: peptide 9.25 μM; ~1 mg protein/mL lysate; λex 600 nm, λem 700 nm; Fig. 1A brown
Summary of the method: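 Yeast cells (catalytic Thr→Ala) were harvested in log phase into 50 mM Tris-HCl pH 7.4, 1 mM EDTA, 5 mM MgCl2, drop-frozen in liquid nitrogen, cryolysed by grinding mill, and cleared (14000 rpm, 20 min, 4 °C). Protein was set equal by Bradford. The sensor was added as half the assay volume from a 2× solution, and fluorescence change was followed on a plate reader.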

[5] = Light-driven conversion of caged probe to active probe; type: physicochemical; conditions: 349 nm pulsed UV laser; caged fluorescein derivative as reference (Fig. S-6)
Summary of the method: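 Uncaging by 349 nm diode-pumped Q-switched UV laser (5 ns pulses, 1 kHz, […] pulse energy) of the sample in a quartz cuvette. Dose was set by the number of pulses delivered and compared against an […] (CMNB)-fluorescein reference standard.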

For `CC(C)C[C@@H](C=O)NC(=O)[C@H](CC(C)C)NC(=O)[C@H](CC(C)C)NC(=O)OCc1ccccc1` [MG132] (Cbz-Leu-Leu-Leu-aldehyde), the “Effect of inhibitor on hydrolytic activity towards peptide 5 in lysate” value [1] was “completely abolishes hydrolytic activity”.
For “Ac-His-Trp-Ser-Leu-Lys(Fl)-amide [Peptide 5]”, the “Effect of Ch-L substrate on rate of Ca-L substrate processing” value [2] was “reduces the rate”, the “Effect of Ch-L substrate on rate of T-L substrate processing” value [3] was “reduces the rate” and the “Fluorescence change of the sensor in lysate with defective Ch-L subunit” value [4] was “barely perceptible fluorescence change”.
For “Ac-His-Trp-Ser-Leu-N(DMNB)-Lys(Fl)-amide [Peptide 10]”, the “Quantum yield for the photolytic conversion of 10 to 5” value [5] was 0.08.

Reference: publication PMC2820722 (Journal of the American Chemical Society, 2010)
